Here are results for 3 molecules from article PMC8809394 (Chemical Science, 2022).

The structures appear in SMILES notation. Positions count from the first letter of the chain named. Values joined by “and” are separate entries in the source; they are usually repeats but may differ in a detail not shown here. Identical values can stand only once.

The target in series [1] is BSA (Bos taurus, UniProt P02769). The series is described as follows: Luminescence lifetime titration with BSA. The format is binding. The conditions noted are these: 3a 5 μM, BSA in MQ H2O.
Chain of BSA (P02769 25-607): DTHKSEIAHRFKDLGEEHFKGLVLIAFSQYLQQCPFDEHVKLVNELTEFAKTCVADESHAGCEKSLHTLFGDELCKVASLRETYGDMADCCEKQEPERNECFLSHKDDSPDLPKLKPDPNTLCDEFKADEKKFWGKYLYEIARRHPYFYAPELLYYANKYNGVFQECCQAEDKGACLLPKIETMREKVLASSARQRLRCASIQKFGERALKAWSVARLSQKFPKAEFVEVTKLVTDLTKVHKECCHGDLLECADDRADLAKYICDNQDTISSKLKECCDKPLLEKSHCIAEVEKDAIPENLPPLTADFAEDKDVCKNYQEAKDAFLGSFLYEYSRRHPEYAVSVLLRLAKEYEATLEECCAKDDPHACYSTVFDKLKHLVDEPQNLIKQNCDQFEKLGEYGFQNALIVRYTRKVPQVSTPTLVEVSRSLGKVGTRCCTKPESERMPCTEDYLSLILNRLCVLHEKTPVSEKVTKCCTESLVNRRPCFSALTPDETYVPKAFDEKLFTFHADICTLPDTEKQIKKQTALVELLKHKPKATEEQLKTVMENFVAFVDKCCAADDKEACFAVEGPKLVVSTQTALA
Series [2] has as its target T1, POPNeut (prolyl oligopeptidase variant) (Pyrococcus furiosus, UniProt Q51714, G99A/K255A/R198A/R338A/R55A/W142A/Y326A).
T1 sequence (Q51714 1-616 R55A/G99A/W142A/R198A/K255A/Y326A/R338A): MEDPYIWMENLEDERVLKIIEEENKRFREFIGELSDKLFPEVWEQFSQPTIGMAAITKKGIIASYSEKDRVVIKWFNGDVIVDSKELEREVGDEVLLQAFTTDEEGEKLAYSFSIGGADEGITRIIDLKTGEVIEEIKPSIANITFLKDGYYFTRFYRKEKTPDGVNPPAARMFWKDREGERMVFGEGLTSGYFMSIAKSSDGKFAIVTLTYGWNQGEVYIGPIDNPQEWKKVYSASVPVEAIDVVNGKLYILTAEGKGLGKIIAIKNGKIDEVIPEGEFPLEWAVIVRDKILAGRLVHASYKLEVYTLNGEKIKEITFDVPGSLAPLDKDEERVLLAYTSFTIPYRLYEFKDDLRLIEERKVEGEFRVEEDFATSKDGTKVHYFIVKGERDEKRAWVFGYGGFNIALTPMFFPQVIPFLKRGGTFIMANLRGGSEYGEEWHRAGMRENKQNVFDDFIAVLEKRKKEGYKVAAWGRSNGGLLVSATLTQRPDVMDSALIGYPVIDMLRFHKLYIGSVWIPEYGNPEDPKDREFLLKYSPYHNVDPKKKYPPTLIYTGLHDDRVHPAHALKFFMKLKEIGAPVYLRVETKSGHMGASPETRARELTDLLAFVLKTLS
The series is described as follows: Luminescence lifetime titration, cofactor binding to POPNeut. The method in brief: (§1)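 Non-covalent binding is measured by luminescence lifetime titration of the Ru(Bpy)3 2+-type cofactor against Pyrococcus furiosus prolyl oligopeptidase scaffold variants. Kd comes from the titration. Δ lifetime is the lifetime difference between free and bound cofactor. Each plotted point is a single measurement. Error bars are standard deviations from single-exponential tail fitting of the decay data.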

Series [3] addresses T2, POPWT (prolyl oligopeptidase) (Pyrococcus furiosus, UniProt Q51714).
T2 sequence (Q51714 1-616): T1 sequence (Q51714 1-616 R55A/G99A/W142A/R198A/K255A/Y326A/R338A) with A55R, A99G, A142W, A198R, A255K, A326Y, A338R
The experiment in a line: Luminescence lifetime titration, cofactor binding to POPWT. The conditions noted are these: for Kd: POPWT 0-300 μM, cofactor 5 μM, MQ H2O (+/- 0.5% ACN); for Δ lifetime (free vs. bound cofactor): non-covalent binding to POPWT. The procedure, abridged:
as §1

For series [4] the following is noted: deoxygenated acetonitrile ref 5,8; cited from earlier work.
A short description of series [5]: Luminescence lifetime. Format: physicochemical. The following applies: MQ H2O; λexc 450 nm, λem 620 nm; covalent ArMs 50 μM.
Series [6] deals with T3, POPNeg (prolyl oligopeptidase variant) (Pyrococcus furiosus, UniProt Q51714, G99D/K255A/R198A/R338A/R55A/W142D/Y326D).
T3 sequence (Q51714 1-616 R55A/G99D/W142D/R198A/K255A/Y326D/R338A): T1 sequence (Q51714 1-616 R55A/G99A/W142A/R198A/K255A/Y326A/R338A) with A99D, A142D, A326D
The series is described as follows: Luminescence lifetime titration, cofactor binding to POPNeg. The conditions noted are these: non-covalent binding to POPNeg. The method in brief:
as §1

For `[Cl-].[Cl-].[Ru+2].c1ccc(-c2ccccn2)nc1.c1ccc(-c2ccccn2)nc1.c1ccc(-c2ccccn2)nc1` [3a, Ru(Bpy)3^2+], the “binding to BSA” value in series [1] is on record as “minimal non-specific binding affinity”; in series [1] (listed as Ru(Bpy)3^2+), “negligible binding”. Besides, the Kd in series [2] (POPNeut 0-300 μM, cofactor 5 μM, MQ H2O) was 1.7 µM and 1.65 µM; in series [3] it was 28 µM and 28.3 µM. In addition, the “Δ lifetime (free vs. bound cofactor)” value came to 166 ns in series [2] (non-covalent binding to POPNeut), 96 ns in series [3] and 183 ns in series [6]. In series [4], the luminescence lifetime is reported as 930 ns. Also, in series [5], the “Lifetime (luminescence)” value is 573 ns.
As for `O=C([O-])c1ccnc(-c2cc(C(=O)[O-])ccn2)c1.[Ru+2].c1ccc(-c2ccccn2)nc1.c1ccc(-c2ccccn2)nc1` [3d], the equilibrium dissociation constant (Kd) in series [3] is 30 µM and 29.5 µM. The figures for the “Δ lifetime (free vs. bound cofactor)” value in series [3] and in series [6] were 35 ns and 125 ns, respectively.
Consider `[Ru+2].c1ccc(-c2ccccn2)nc1.c1ccc(-c2ccccn2)nc1.c1ccc(-c2ccccn2)nc1` [3b], for which, in series [3], the dissociation constant Kd was 30 µM and 30.1 µM; the “Δ lifetime (free vs. bound cofactor)” value is recorded as 110 ns.
